We go through 19 compounds from PMC3944078 (ACS chemical biology, 2013).

Where two headings read alike, the source gives them in different places.

Broadly, the Kd is a measure of binding affinity in units of concentration. One may read the ΔTm as the change in melting temperature against a reference sample.

In data set [1] the target is T1, myoc-OLF (Homo sapiens, UniProt Q99972).
T1 sequence (Q99972 244-503 limits assumed): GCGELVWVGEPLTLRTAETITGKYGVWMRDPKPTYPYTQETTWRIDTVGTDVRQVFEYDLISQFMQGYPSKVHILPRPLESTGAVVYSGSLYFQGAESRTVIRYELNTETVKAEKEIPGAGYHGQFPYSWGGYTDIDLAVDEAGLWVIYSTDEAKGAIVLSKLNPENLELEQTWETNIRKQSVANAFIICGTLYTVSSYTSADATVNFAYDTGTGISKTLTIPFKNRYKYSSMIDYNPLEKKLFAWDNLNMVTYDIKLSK
The experiment in a line: CARS with myoc-OLF, TMAO dose-dependent SO fluorescence, 96-well. The data set is classed as binding. The following applies: 1 µM myoc-OLF, 0.6 M GdnHCl. The essentials: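 myoc-OLF was expressed as a Factor Xa-cleavable MBP fusion and purified. TMAO was titrated at 0−1 M, and protein was added last, just before fluorescence readings. The signal window was the SO fluorescence difference with versus without 1 M TMAO.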

Data set [2] in a line: Solubility behavior under SPR conditions. The data set is classed as physicochemical.
Data set [3] has as its target T1, myoc-OLF. The experiment in a line: SPR binding to immobilized myoc-OLF. The following applies: for Binding mode by SPR: sensorgram inspection. For orientation: SPR reads the build-up and loss of mass on a sensor chip optically.
Data set [4] deals with T1, myoc-OLF. The experiment in a line: Differential scanning fluorimetry. The data set is classed as binding. The conditions noted are these: DSF; hits at concentrations used for screening.
Data set [5] deals with T1, myoc-OLF. The data set can be described thus: myoc-OLF amyloid fibrillization assay. The data set is classed as biochemical. The conditions noted are these: for Fibrils/deposits by AFM: after fibrillization assay; for myoc-OLF fibrillization (ThT fluorescence): ~3 d, 96-well format.
Data set [6] concerns the target T2, MBP (Escherichia coli, UniProt P0AEX9). The experiment in a line: DSF thermal stability of MBP with ligands. The data set is classed as binding, E. coli. The following applies: 1 µM MBP, 1mM ligand.
The target of data set [7] is T2, MBP. The data set can be described thus: CARS with MBP, SO fluorescence, 96-well. The data set is classed as binding, E. coli. The following applies: for Change in SO fluorescence in the presence of MBP: negative controls, 0–1 mM.
Data set [8] relates to HEK-cell line stably expressing I477N-mutant myocilin. The experiment in a line: Mutant myocilin cellular secretion assay. The data set is classed as cell-based. The conditions noted are these: 20, 100, 200 µM compound, 24 h, immunoblotting of media.
Data set [9] shares this test system. The data set can be described thus: Cellular toxicity profile. The data set is classed as cell-based. The conditions noted are these: up to 200 µM.
Another data set can be described thus: Solubility in cell media. The data set is classed as physicochemical. The following applies: addition to cell media.
The subject of a further data set is E. coli MBP. The following applies: MBP ligand; cited from earlier work.
Where [10] appears, read: standard SPR conditions, compounds dissolved in 5% DMSO.
Setting [11] is: standard SPR conditions, 5% DMSO.

Take `C[N+](C)(C)[O-]` [TMAO, trimethylamine-N-oxide]: at myoc-OLF [1], the “Concentration by which the decrease in SO fluorescence levels off” value is reported as at most 1 M.

`CC(C)(C)c1cc(/C=C(\C#N)C(N)=S)cc(C(C)(C)C)c1O` [Tyrphostin AG 879]: the Solubility behavior result in data set [2] is “poor solubility behavior”. The Kd at myoc-OLF [3] (read-out: Kd from SPR, with surfactant P-20 in buffer solution) came out at 38.6 ± 12.7 µM. The “Binding stoichiometry from SPR” value at myoc-OLF [3] (surfactant P-20 present in SPR buffer) is “stoichiometric binding”. The ΔTm on myoc-OLF [4] was −0.8 ± 0.0 °C.

With `O=C(O)C1=CC(=C(c2ccc(O)c(C(=O)O)c2)c2ccc(O)c(C(=O)O)c2)C=CC1=O` [Aurintricarboxilic acid, Aurintricarboxylic acid], at myoc-OLF [5], the “Fibrils/deposits by AFM” value is on record as “high levels of deposits similar to vehicle control” and the “myoc-OLF fibrillization (ThT fluorescence)” value (shortened to “myoc-OLF fibrillization”) is given as “increase in ThT fluorescence”. The Kd on myoc-OLF [3] turned out to be 17.1 ± 9.6 µM. Further, the ΔTm at myoc-OLF [4] amounted to 0.3 ± 0.2 °C.

Take `OC[C@H]1O[C@H](O[C@H]2[C@H](O)[C@@H](O)[C@@H](O[C@H]3[C@H](O)[C@@H](O)[C@@H](O[C@H]4[C@H](O)[C@@H](O)C(O)O[C@@H]4CO)O[C@@H]3CO)O[C@@H]2CO)[C@H](O)[C@@H](O)[C@@H]1O` (stereo partly drawn) [maltotetraose]: the “Change in melting temperature (ITm)” value on MBP [6] was 10 K.

Turning to `O=S(=O)(F)Cc1ccccc1` [PMSF], at MBP [7], the “Change in SO fluorescence in the presence of MBP” value was “Neither”.

`O=c1cc(-c2ccccc2)oc2c(O)c(O)ccc12` [A1, 7,8-dihydroxyflavone]: the “Secretion of I477N-mutant myocilin” value in [8] is recorded as “increased I477N-mutant myocilin secretion in a dose-dependent manner”. For the same compound, the “myoc-OLF fibrillization” value at myoc-OLF [5] was “dose-dependent decrease in myoc-OLF fibrilization”. Besides, in data set [9], the Cellular toxicity profile result was “adequate”. Also, in “Solubility in cell media”, the “Solubility in cell media” value is recorded as “adequate solubility”.

For the compound `O=C(CCc1ccc(O)cc1)c1c(O)cc(O)cc1O` [Phloretin], on myoc-OLF [3], the “Binding mode by SPR” value is recorded as “bind non-specifically”. Also, the “Kd from SPR” value on myoc-OLF [3] (setting [10]) is “linear dose-response”. Further, the ΔTm at myoc-OLF [4] is 1.2 ± 0.0 °C.

On to `O=c1cc(-c2ccc(O)cc2)oc2cc(O)cc(O)c12` [Apigenin, 4’,5,7-trihydroxyflavone], for which, on myoc-OLF [5], the “Fibrils/deposits by AFM” value was “no fibrils apparent” and the “myoc-OLF fibrillization” value is “decreased myoc-OLF fibrillization in a dose-dependent manner”. Moreover, the ΔTm on myoc-OLF [4] is −0.3 ± 0.2 °C. In the data set “Solubility in cell media”, the “Solubility in cell media” value is reported as “precipitated upon addition to the cell media”.

Turning to `CC(=O)c1c(O)c(C)c(O)c(Cc2c(O)c3c(c(C(=O)/C=C/c4ccccc4)c2O)OC(C)(C)C=C3)c1O` [Rottlerin], on myoc-OLF [3], the Kd is 30.1 ± 0.6 µM and the “Binding mode by SPR” value is “promiscuous binder”.

Regarding `Oc1cc(O)cc(/C=C/c2ccc(O)c(O)c2)c1` [Piceatannol], the “Binding mode by SPR” value on myoc-OLF [3] is listed as “non-stoichiometric binders”. Further, the “Kd from SPR” value on myoc-OLF [3] (setting [10]) is “sigmoidal dose-response”. Moreover, the ΔTm on myoc-OLF [4] was −0.4 ± 0.1 °C.

For `O=C(Nc1ccc([N+](=O)[O-])cc1Cl)c1cc(Cl)ccc1O` [Niclosamide], the Solubility behavior entry in data set [2] (setting [11]) is recorded as “poor solubility behavior”. Also, at myoc-OLF [3], the “Binding mode by SPR” value is recorded as “failed to elicit an interpretable response”. Moreover, at myoc-OLF [3] (setting [10]), the “Kd from SPR” value is “no detectable binding ^d”. Besides, the ΔTm at myoc-OLF [4] was 0.0 ± 0.2 °C.

For the compound `NC(=O)CI` [iodoacetamide], the “Change in SO fluorescence in the presence of MBP” value at MBP [7] is reported as “Neither”.

As to `O=c1c(O)c(-c2cc(O)c(O)c(O)c2)oc2cc(O)cc(O)c12` [Myricetin], the “Binding mode by SPR” value on myoc-OLF [3] is “bind non-specifically”. For the same compound, the “Kd from SPR” value at myoc-OLF [3] (setting [10]) was “linear dose-response”. In addition, the ΔTm at myoc-OLF [4] is 1.7 ± 0.0 °C.

As to `O=C1Nc2ccc(I)cc2C1=Cc1cc(Br)c(O)c(Br)c1` [GW5074, 3-(3,5-dibromo-4-hydroxybenzylidine-5-iodo-1,3-dihydro-indol-2-one)], the Solubility behavior result in data set [2] (setting [11]) is reported as “poor solubility behavior”. Besides, at myoc-OLF [5], the “Fibrils/deposits by AFM” value was “no fibrils apparent” and the “myoc-OLF fibrillization” value is “decreased myoc-OLF fibrillization in a dose-dependent manner”. The Kd at myoc-OLF [3] (read-out: Kd from SPR, standard SPR conditions, compounds dissolved in 5% DMSO) turned out to be 33.5 ± 20.9 µM. Also, the ΔTm on myoc-OLF [4] turned out to be 0.2 ± 0.0 °C. The “Solubility in cell media” value in the data set “Solubility in cell media” was “precipitated upon addition to the cell media”.

With `OC[C@H]1O[C@H](O[C@H]2[C@H](O)[C@@H](O)C(O)O[C@@H]2CO)[C@H](O)[C@@H](O)[C@@H]1O` (mixture of isomers) [Maltose, maltose], on MBP [7] (at low micromolar concentrations, 2 µM MBP, 0.6 M GdnHCl), the “Decrease in SO fluorescence intensity” value came out at 50%. The Kd with E. coli MBP is 1 µM. Also, the “Change in melting temperature (ITm)” value on MBP [6] turned out to be 10 K.

As for `OC[C@@H](O)[C@@H](O[C@H]1O[C@H](CO)[C@@H](O)[C@H](O)[C@H]1O)[C@H](O)[C@@H](O)CO` [maltitol], on MBP [7] (2 µM MBP, 0.6 M GdnHCl), the “Concentration by which a decrease in SO fluorescence was seen” value is reported as ~ 10 µM. Further, in the data set with E. coli MBP, the Kd is 50 µM. For the same compound, the “Change in melting temperature (ITm)” value on MBP [6] is given as 0.9 K.

For `O=C(/C=C/c1ccc(O)cc1)c1ccc(O)cc1O` [Isoliquiritigenin], the “Binding mode by SPR” value on myoc-OLF [3] is recorded as “bind non-specifically”. Besides, the “Kd from SPR” value on myoc-OLF [3] (setting [10]) was “linear dose-response”.

In the case of `O=c1c(O)c(-c2ccc(O)cc2O)oc2cc(O)cc(O)c12` [Morin], in [2] (setting [11]), the Solubility behavior result is on record as “poor solubility behavior”. At myoc-OLF [3], the “Binding mode by SPR” value is listed as “non-stoichiometric binders”. In addition, the “Kd from SPR” value on myoc-OLF [3] (with surfactant P-20 in buffer solution) was “weak sigmoidal response ^c, ^d”. Also, on myoc-OLF [4], the ΔTm is −0.4 ± 0.4 °C.

As to `O=C1Nc2ccccc2C1=Cc1cc(Br)c(O)c(Br)c1` [G5], the “Secretion of I477N-mutant myocilin” value in data set [8] is “increased I477N-mutant myocilin secretion in a dose-dependent manner”. Further, the “myoc-OLF fibrillization” value at myoc-OLF [5] is recorded as “potent fibril inhibition”. Also, in data set [9], the Cellular toxicity profile result is given as “adequate”. The “Solubility in cell media” value in “Solubility in cell media” was “adequate solubility”.
